# In paper PMC9563295 (Journal of the American Chemical Society, 2022):
# Numbered stars: 1 amine (or outer) side, 2 acyl side, 3 side chain; on linkers, the order of the positions; unused ones are H or OH. Bridge positions count the residues as written; N and C are the ends. Square brackets hold non-standard residues; d marks the D form. Peptide text beside a SMILES is read from it. ξ: configuration not given here. ξβ3hPhg = O=C(CC(N[*:1])c1ccccc1)[*:2]; ξPhg = NC(C(=O)O)c1ccccc1; βAla = NCCC(=O)O
# Molecular target: hEGFR (Homo sapiens, UniProt P00533)
# Test: Binding kinetics analysis by surface plasmon resonance
# Conditions: KD compared with 2D and 18D
# hEGFR, sequence (P00533 25-1210): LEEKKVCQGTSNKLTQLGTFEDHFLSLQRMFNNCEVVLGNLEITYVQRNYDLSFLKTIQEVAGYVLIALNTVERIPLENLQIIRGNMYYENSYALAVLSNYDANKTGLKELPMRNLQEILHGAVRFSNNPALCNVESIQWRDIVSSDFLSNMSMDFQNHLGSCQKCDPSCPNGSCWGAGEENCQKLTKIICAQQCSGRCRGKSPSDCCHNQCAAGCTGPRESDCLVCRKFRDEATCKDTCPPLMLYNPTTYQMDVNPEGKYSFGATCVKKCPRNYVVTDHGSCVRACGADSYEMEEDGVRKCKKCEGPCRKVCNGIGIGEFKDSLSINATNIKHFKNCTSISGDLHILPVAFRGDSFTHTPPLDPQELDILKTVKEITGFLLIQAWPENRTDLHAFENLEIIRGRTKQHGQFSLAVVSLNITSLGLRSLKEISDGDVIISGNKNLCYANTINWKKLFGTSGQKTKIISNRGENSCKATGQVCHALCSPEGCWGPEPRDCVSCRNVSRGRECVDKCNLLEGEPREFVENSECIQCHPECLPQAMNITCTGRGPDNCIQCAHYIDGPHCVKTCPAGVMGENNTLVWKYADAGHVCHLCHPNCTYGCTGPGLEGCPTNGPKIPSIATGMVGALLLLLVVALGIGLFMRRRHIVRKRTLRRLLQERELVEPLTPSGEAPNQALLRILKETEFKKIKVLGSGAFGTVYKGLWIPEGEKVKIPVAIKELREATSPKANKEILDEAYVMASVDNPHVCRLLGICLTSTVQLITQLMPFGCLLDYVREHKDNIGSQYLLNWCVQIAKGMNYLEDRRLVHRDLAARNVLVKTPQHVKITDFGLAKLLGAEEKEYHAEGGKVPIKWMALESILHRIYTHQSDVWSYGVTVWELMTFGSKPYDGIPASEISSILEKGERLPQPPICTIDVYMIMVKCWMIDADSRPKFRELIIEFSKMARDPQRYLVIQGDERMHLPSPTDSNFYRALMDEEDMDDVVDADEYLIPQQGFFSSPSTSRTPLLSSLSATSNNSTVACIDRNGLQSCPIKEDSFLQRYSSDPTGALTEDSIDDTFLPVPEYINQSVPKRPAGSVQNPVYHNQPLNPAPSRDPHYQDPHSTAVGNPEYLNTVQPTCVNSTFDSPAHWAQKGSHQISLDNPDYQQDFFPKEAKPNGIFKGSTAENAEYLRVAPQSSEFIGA
row,Compound,fold stronger binding affinity in comparison with 2D and 18D
1,"CC(C)C[C@@H]1NC(=O)CC(c2ccccc2)NC(=O)[C@H](CC(C)C)NC(=O)[C@H](Cc2ccc(O)cc2)NC(=O)CSC[C@@H](C(=O)NCC(N)=O)NC(=O)[C@H](Cc2ccc(O)cc2)NC(=O)[C@H](CC(C)C)NC(=O)[C@H](Cc2ccc(O)cc2)NC(=O)[C@H](CCCNC(=N)N)NC(=O)[C@H](CC(N)=O)NC(=O)[C@@H]2CCCN2C(=O)CC(c2ccccc2)NC(=O)[C@H](CCCNC(=N)N)NC(=O)[C@H](CCCNC(=N)N)NC(=O)CC(c2ccccc2)NC(=O)[C@H](Cc2ccc(O)cc2)NC1=O (stereo partly drawn) [L2β, ^AcYL^βXLY^βXRR^βXPNRYLYCG-NH2] ({CH2CO}-YL[ξβ3hPhg]LY[ξβ3hPhg]RR[ξβ3hPhg]PNRYLYCG-NH2; thioether N-16)",approximately 10 fold
2,CC(C)[C@@H]1NC(=O)[C@H](CCCNC(=N)N)NC(=O)[C@H](Cc2ccc(O)cc2)NC(=O)[C@H](C(C)C)NC(=O)[C@H](C(C)C)NC(=O)[C@H](CCCNC(=N)N)NC(=O)[C@H](CC(=O)O)NC(=O)[C@H](CC(=O)O)NC(=O)CCNC(=O)[C@H](Cc2ccc(O)cc2)NC(=O)[C@H](Cc2ccc(O)cc2)NC(=O)[C@H](Cc2ccccc2)NC(=O)[C@@H](Cc2ccc(O)cc2)NC(=O)CSC[C@@H](C(=O)NCC(N)=O)NC(=O)CC(c2ccccc2)NC1=O (stereo partly drawn) [D4β] ({CH2CO}-[dY]FYY[βAla]DDRVVYRV[ξβ3hPhg]CG-NH2; thioether N-15),approximately 10 fold

# System: not listed separately
# Test: Serum stability assay
# Format: in vitro ADME
# Conditions: human serum, 37 °C; mutant vs parent L2β or D4β
# In short: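 Test peptides (parents plus Ala, backbone-shortening and sidechain-deletion mutants) incubated in human serum at 37 °C for up to 72 h. Percentage of remaining peptide over time estimated by LC/MS, and half-life (t1/2) derived from the decay.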
row,Compound,fold lower t1/2 than the parent peptide
1,CC(C)[C@@H]1NC(=O)[C@H](CCCNC(=N)N)NC(=O)[C@H](Cc2ccc(O)cc2)NC(=O)[C@H](C(C)C)NC(=O)[C@H](C(C)C)NC(=O)[C@H](CCCNC(=N)N)NC(=O)[C@H](CC(=O)O)NC(=O)[C@H](CC(=O)O)NC(=O)[C@H](C)NC(=O)[C@H](Cc2ccc(O)cc2)NC(=O)[C@H](Cc2ccc(O)cc2)NC(=O)[C@H](Cc2ccccc2)NC(=O)[C@@H](Cc2ccc(O)cc2)NC(=O)CSC[C@@H](C(=O)NCC(N)=O)NC(=O)CC(c2ccccc2)NC1=O (stereo partly drawn) [D4A.1] ({CH2CO}-[dY]FYYADDRVVYRV[ξβ3hPhg]CG-NH2; thioether N-15),26 fold
2,CC(C)[C@@H]1NC(=O)[C@H](CCCNC(=N)N)NC(=O)[C@H](Cc2ccc(O)cc2)NC(=O)[C@H](C(C)C)NC(=O)[C@H](C(C)C)NC(=O)[C@H](CCCNC(=N)N)NC(=O)[C@H](CC(=O)O)NC(=O)[C@H](CC(=O)O)NC(=O)CNC(=O)[C@H](Cc2ccc(O)cc2)NC(=O)[C@H](Cc2ccc(O)cc2)NC(=O)[C@H](Cc2ccccc2)NC(=O)[C@@H](Cc2ccc(O)cc2)NC(=O)CSC[C@@H](C(=O)NCC(N)=O)NC(=O)CC(c2ccccc2)NC1=O (stereo partly drawn) [D4α.1] ({CH2CO}-[dY]FYYGDDRVVYRV[ξβ3hPhg]CG-NH2; thioether N-15),2 fold
3,CC(C)C[C@@H]1NC(=O)[C@H](C)NC(=O)[C@H](CC(C)C)NC(=O)[C@H](Cc2ccc(O)cc2)NC(=O)CSC[C@@H](C(=O)NCC(N)=O)NC(=O)[C@H](Cc2ccc(O)cc2)NC(=O)[C@H](CC(C)C)NC(=O)[C@H](Cc2ccc(O)cc2)NC(=O)[C@H](CCCNC(=N)N)NC(=O)[C@H](CC(N)=O)NC(=O)[C@@H]2CCCN2C(=O)[C@H](C)NC(=O)[C@H](CCCNC(=N)N)NC(=O)[C@H](CCCNC(=N)N)NC(=O)[C@H](C)NC(=O)[C@H](Cc2ccc(O)cc2)NC1=O [L2A] ({CH2CO}-YLALYARRAPNRYLYCG-NH2; thioether N-16),approximately 10 fold
4,CC(C)[C@@H]1NC(=O)[C@H](CCCNC(=N)N)NC(=O)[C@H](Cc2ccc(O)cc2)NC(=O)[C@H](C(C)C)NC(=O)[C@H](C(C)C)NC(=O)[C@H](CCCNC(=N)N)NC(=O)[C@H](CC(=O)O)NC(=O)[C@H](CC(=O)O)NC(=O)CCNC(=O)[C@H](Cc2ccc(O)cc2)NC(=O)[C@H](Cc2ccc(O)cc2)NC(=O)[C@H](Cc2ccccc2)NC(=O)[C@@H](Cc2ccc(O)cc2)NC(=O)CSC[C@@H](C(=O)NCC(N)=O)NC(=O)[C@H](C)NC1=O [D4A.2] ({CH2CO}-[dY]FYY[βAla]DDRVVYRVACG-NH2; thioether N-15),2.6 fold

# Molecular target: hEGF–hEGFR interaction (Homo sapiens, UniProt P00533)
# Test: hEGFR inhibition assay using AlphaLISA
# Format: biochemical
# Conditions: not given
# hEGF–hEGFR interaction, sequence (P00533 25-645 limits assumed): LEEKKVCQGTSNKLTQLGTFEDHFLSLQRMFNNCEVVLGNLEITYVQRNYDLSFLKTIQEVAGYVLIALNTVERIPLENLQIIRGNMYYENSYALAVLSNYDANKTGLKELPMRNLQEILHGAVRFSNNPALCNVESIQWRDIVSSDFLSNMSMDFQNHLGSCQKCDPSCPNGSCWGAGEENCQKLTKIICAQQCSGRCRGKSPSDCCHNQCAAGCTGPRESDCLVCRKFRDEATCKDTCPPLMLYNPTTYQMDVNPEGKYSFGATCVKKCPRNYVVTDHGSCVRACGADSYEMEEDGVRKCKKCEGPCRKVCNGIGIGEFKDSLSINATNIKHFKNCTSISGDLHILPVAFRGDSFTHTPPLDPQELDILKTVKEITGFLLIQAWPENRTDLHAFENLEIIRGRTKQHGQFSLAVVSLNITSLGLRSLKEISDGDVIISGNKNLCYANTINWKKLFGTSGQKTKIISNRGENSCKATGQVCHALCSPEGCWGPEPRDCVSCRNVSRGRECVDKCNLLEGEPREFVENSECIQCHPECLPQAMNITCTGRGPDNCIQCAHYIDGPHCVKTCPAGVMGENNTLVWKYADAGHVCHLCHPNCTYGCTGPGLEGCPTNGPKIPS
row,Compound,PPI inhibitory activity against hEGF–hEGFR interaction (in words)
1,"CC(C)C[C@H](NC(=O)CNC(=O)[C@H](CCCNC(=N)N)NC(=O)CC(NC(=O)[C@@H]1CSCC(=O)N[C@H](Cc2ccc(O)cc2)C(=O)N[C@@H](C(C)C)C(=O)N[C@@H](Cc2ccc(O)cc2)C(=O)N1)c1ccccc1)C(=O)N[C@@H](CC(=O)O)C(=O)N1CCC[C@H]1C(=O)N[C@@H](CCCNC(=N)N)C(=O)N[C@@H](CC(C)C)C(=O)N[C@@H](CO)C(=O)N[C@@H](CCCNC(=N)N)C(=O)N[C@@H](Cc1ccccc1)C(=O)N[C@@H](CO)C(=O)NCC(N)=O (stereo partly drawn) [D2β, ^AcyVYC^βXRGLDPRLSRFSG-NH2] ({CH2CO}-[dY]VYC[ξβ3hPhg]RGLDPRLSRFSG-NH2; thioether N-4)",no inhibitory activity
2,CC(C)[C@@H]1NC(=O)[C@H](CCCNC(=N)N)NC(=O)[C@H](Cc2ccc(O)cc2)NC(=O)[C@H](C(C)C)NC(=O)[C@H](C(C)C)NC(=O)[C@H](CCCNC(=N)N)NC(=O)[C@H](CC(=O)O)NC(=O)[C@H](CC(=O)O)NC(=O)[C@H](C)NC(=O)[C@H](Cc2ccc(O)cc2)NC(=O)[C@H](Cc2ccc(O)cc2)NC(=O)[C@H](Cc2ccccc2)NC(=O)[C@@H](Cc2ccc(O)cc2)NC(=O)CSC[C@@H](C(=O)NCC(N)=O)NC(=O)[C@H](C)NC1=O [D4A] ({CH2CO}-[dY]FYYADDRVVYRVACG-NH2; thioether N-15),complete loss of the activity
3,"CC(C)[C@@H]1NC(=O)[C@H](CCCNC(=N)N)NC(=O)[C@H](Cc2ccc(O)cc2)NC(=O)[C@H](C(C)C)NC(=O)[C@H](C(C)C)NC(=O)[C@H](CCCNC(=N)N)NC(=O)[C@H](CC(=O)O)NC(=O)[C@H](CC(=O)O)NC(=O)CNC(=O)[C@H](Cc2ccc(O)cc2)NC(=O)[C@H](Cc2ccc(O)cc2)NC(=O)[C@H](Cc2ccccc2)NC(=O)[C@@H](Cc2ccc(O)cc2)NC(=O)CSC[C@@H](C(=O)NCC(N)=O)NC(=O)C(c2ccccc2)NC1=O (stereo partly drawn) [D4α, ^AcyFYYGDDRVVYRVXCG-NH2] ({CH2CO}-[dY]FYYGDDRVVYRV[ξPhg]CG-NH2; thioether N-15)",complete loss of the activity

# Same assay, conditions: mutant vs parent L2β, D3β or D4β
row,Compound,fold increase of IC50 compared to the parent peptide
1,"CC(C)C[C@@H]1NC(=O)CC(c2ccccc2)NC(=O)[C@H](CC(C)C)NC(=O)[C@H](Cc2ccc(O)cc2)NC(=O)CSC[C@@H](C(=O)NCC(N)=O)NC(=O)[C@H](Cc2ccc(O)cc2)NC(=O)[C@H](CC(C)C)NC(=O)[C@H](Cc2ccc(O)cc2)NC(=O)[C@H](CCCNC(=N)N)NC(=O)[C@H](CC(N)=O)NC(=O)[C@@H]2CCCN2C(=O)CC(c2ccccc2)NC(=O)[C@H](CCCNC(=N)N)NC(=O)[C@H](CCCNC(=N)N)NC(=O)C(c2ccccc2)NC(=O)[C@H](Cc2ccc(O)cc2)NC1=O (stereo partly drawn) [L2α.2, ^AcYL^βXLYXRR^βXPNRYLYCG-NH2] ({CH2CO}-YL[ξβ3hPhg]LY[ξPhg]RR[ξβ3hPhg]PNRYLYCG-NH2; thioether N-16)",460 fold
2,"CC(C)C[C@@H]1NC(=O)CC(c2ccccc2)NC(=O)[C@H](CC(C)C)NC(=O)[C@H](Cc2ccc(O)cc2)NC(=O)CSC[C@@H](C(=O)NCC(N)=O)NC(=O)[C@H](Cc2ccc(O)cc2)NC(=O)[C@H](CC(C)C)NC(=O)[C@H](Cc2ccc(O)cc2)NC(=O)[C@H](CCCNC(=N)N)NC(=O)[C@H](CC(N)=O)NC(=O)[C@@H]2CCCN2C(=O)CC(c2ccccc2)NC(=O)[C@H](CCCNC(=N)N)NC(=O)[C@H](CCCNC(=N)N)NC(=O)CCNC(=O)[C@H](Cc2ccc(O)cc2)NC1=O (stereo partly drawn) [L2βG.2, ^AcYL^βXLY^βGRR^βXPNRYLYCG-NH2] ({CH2CO}-YL[ξβ3hPhg]LY[βAla]RR[ξβ3hPhg]PNRYLYCG-NH2; thioether N-16)",1270 fold
3,CC(C)[C@@H]1NC(=O)[C@H](CCCNC(=N)N)NC(=O)[C@H](Cc2ccc(O)cc2)NC(=O)[C@H](C(C)C)NC(=O)[C@H](C(C)C)NC(=O)[C@H](CCCNC(=N)N)NC(=O)[C@H](CC(=O)O)NC(=O)[C@H](CC(=O)O)NC(=O)CCNC(=O)[C@H](Cc2ccc(O)cc2)NC(=O)[C@H](Cc2ccc(O)cc2)NC(=O)[C@H](Cc2ccccc2)NC(=O)[C@@H](Cc2ccc(O)cc2)NC(=O)CSC[C@@H](C(=O)NCC(N)=O)NC(=O)CCNC1=O [D4βG] ({CH2CO}-[dY]FYY[βAla]DDRVVYRV[βAla]CG-NH2; thioether N-15),2.2 fold
